Results published in ChEMBL document CHEMBL1143652, “Joys of molecules. 2. Endeavors in chemical biology and medicinal chemistry” (J Med Chem, 2005).
In brackets after ≈: the same amount, converted by molar mass.

Columns and labels:
Felis catus = organism: Felis catus; assay: Inhibition of LTC4 and LTD4 production in cat lung at 5 mM; format: functional
[1] = target: T1, Sodium channel alpha subunits; brain (Types I, II, III) (Homo sapiens, UniProt P35498+Q99250+Q9NY46); assay: Inhibitory concentration against synaptosome using [3H]PbTx-3
[2] = target: T1, Sodium channel alpha subunits; brain (Types I, II, III); assay: Inhibitory concentration against synaptosomes using [3H]PbTx-3; format: subcellular
[3] = target: T1, Sodium channel alpha subunits; brain (Types I, II, III)
[4] = target: Peptidyl-prolyl cis-trans isomerase FKBP1A (Homo sapiens, UniProt P62942); assay: Inhibitory concentration against binding to FKBP12
Gallus gallus = assay: In vivo inhibition of angiogenesis in the chick chorioallantoic membrane (CAM) assay; format: functional
[5] = target: Polyunsaturated fatty acid 5-lipoxygenase (Homo sapiens) (UniProt P09917); assay: Inhibitory concentration against 5-lipoxygenase
Enterococcus faecium = assay: Minimum inhibitory concentration against vancomycin resistant Enterococcus faecium; format: functional
[6] = target: Polyunsaturated fatty acid 5-lipoxygenase (Homo sapiens, UniProt P09917); assay: Effective concentration required to inhibit 5-lipoxygenase by 50%
MCF7 = assay: Inhibitory concentration against MCF-7 human breast carcinoma cell line; Inactive upto 1 uM; format: functional, cell-based
PC-3 = assay: Inhibitory concentration against PC-3 human prostate carcinoma cell line; Inactive upto 1 uM; format: functional, cell-based
1A9/ptx-10 = assay: Inhibitory concentration against 1A9/PTX10 cell line; Inactive upto 1 uM; format: functional, cell-based, Homo sapiens
A2780 = assay: Inhibitory concentration against A2780/AD10 cell line; Inactive upto 1 uM; format: functional, cell-based, Homo sapiens
A549 = assay: Inhibitory concentration against A549 human lung carcinoma cell line; Inactive upto 1 uM; format: functional, cell-based
1A9 [7] = assay: Inhibitory concentration against 1A9 human ovarian carcinoma cell line; Inactive upto 1 uM; format: functional, cell-based
[8] = target: Tubulin beta-4B chain (Homo sapiens) (UniProt P68371); assay: (§1) Tubulin polymerization at a concentration of 100 uM incubated for 90 minutes; format: functional
Method in brief: (§2)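 Tubulin polymerization was read as percent polymerization, with test drug at 100 µM and a 90 min incubation.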

[9] = target: Tubulin beta-4B chain (Homo sapiens) (UniProt P68371); assay: as §1; method in brief: as §2
1A9 [10] = assay: Inhibitory concentration against human ovarian 1A9 tumor cells; format: functional, cell-based
[11] = target: T2, Mycothiol S-conjugate amidase (Mycobacterium tuberculosis, UniProt P9WJN1); assay: Inhibition of Mycobacterium tuberculosis detoxification enzyme mycothiol-S-conjugate amidase (MCA)
T2 sequence (P9WJN1 whole entry): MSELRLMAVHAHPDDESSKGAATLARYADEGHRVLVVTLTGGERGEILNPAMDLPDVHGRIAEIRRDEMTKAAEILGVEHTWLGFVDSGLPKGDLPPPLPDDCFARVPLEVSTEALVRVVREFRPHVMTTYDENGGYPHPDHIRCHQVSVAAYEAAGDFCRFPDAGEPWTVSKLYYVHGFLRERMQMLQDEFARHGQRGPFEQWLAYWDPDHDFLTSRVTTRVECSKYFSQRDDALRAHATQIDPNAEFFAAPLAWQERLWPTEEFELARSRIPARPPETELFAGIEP

Bacteria = assay: Minimum inhibitory concentration against bacterial strains; format: functional
1A9 [12] = assay: Cytotoxicity against 1A9 ovarian cancer cells; format: functional, cell-based; conditions: Homo sapiens
OVCAR-3 [13] = assay: Cytotoxicity by measuring inhibitory concentration against ovcar-3 tumor cell line; format: functional, cell-based, Homo sapiens; conditions: Homo sapiens, OVCAR-3
OVCAR-3 [14] = assay: Cytotoxicity by measuring inhibitory concentration against ovcar-3 tumor cell line; 10e-10; format: functional, cell-based; conditions: Homo sapiens
Staphylococcus aureus [15] = assay: Minimum inhibitory concentration against methicillin resistant Staphylococcus aureus (MRSA); format: functional
MOLT-4 [16] = assay: Inhibitory concentration against MOLT-4 human T-cells; format: functional, cell-based
MOLT-4 [17] = assay: Inhibitory concentration against MOLT-4 human T-cells; 10e-12; format: functional, cell-based
Protein kinase C (PKC) = assay: Inhibitory activity against protein kinase C; format: protein assay
[18] = target: cAMP-dependent protein kinase (PKA) (Homo sapiens, UniProt P22694+P17612+P22612); assay: Inhibitory constant against the protein kinase A; format: protein assay
Staphylococcus aureus [19] = assay: Minimum inhibitory concentration against methicillin resistant Staphylococcus aureus (MRSA); range is 3-12 ug/mL; format: functional
[20] = Staphylococcus aureus, read-out: MIC

T1 sequence (Q99250 whole entry, looked up, other chains not shown): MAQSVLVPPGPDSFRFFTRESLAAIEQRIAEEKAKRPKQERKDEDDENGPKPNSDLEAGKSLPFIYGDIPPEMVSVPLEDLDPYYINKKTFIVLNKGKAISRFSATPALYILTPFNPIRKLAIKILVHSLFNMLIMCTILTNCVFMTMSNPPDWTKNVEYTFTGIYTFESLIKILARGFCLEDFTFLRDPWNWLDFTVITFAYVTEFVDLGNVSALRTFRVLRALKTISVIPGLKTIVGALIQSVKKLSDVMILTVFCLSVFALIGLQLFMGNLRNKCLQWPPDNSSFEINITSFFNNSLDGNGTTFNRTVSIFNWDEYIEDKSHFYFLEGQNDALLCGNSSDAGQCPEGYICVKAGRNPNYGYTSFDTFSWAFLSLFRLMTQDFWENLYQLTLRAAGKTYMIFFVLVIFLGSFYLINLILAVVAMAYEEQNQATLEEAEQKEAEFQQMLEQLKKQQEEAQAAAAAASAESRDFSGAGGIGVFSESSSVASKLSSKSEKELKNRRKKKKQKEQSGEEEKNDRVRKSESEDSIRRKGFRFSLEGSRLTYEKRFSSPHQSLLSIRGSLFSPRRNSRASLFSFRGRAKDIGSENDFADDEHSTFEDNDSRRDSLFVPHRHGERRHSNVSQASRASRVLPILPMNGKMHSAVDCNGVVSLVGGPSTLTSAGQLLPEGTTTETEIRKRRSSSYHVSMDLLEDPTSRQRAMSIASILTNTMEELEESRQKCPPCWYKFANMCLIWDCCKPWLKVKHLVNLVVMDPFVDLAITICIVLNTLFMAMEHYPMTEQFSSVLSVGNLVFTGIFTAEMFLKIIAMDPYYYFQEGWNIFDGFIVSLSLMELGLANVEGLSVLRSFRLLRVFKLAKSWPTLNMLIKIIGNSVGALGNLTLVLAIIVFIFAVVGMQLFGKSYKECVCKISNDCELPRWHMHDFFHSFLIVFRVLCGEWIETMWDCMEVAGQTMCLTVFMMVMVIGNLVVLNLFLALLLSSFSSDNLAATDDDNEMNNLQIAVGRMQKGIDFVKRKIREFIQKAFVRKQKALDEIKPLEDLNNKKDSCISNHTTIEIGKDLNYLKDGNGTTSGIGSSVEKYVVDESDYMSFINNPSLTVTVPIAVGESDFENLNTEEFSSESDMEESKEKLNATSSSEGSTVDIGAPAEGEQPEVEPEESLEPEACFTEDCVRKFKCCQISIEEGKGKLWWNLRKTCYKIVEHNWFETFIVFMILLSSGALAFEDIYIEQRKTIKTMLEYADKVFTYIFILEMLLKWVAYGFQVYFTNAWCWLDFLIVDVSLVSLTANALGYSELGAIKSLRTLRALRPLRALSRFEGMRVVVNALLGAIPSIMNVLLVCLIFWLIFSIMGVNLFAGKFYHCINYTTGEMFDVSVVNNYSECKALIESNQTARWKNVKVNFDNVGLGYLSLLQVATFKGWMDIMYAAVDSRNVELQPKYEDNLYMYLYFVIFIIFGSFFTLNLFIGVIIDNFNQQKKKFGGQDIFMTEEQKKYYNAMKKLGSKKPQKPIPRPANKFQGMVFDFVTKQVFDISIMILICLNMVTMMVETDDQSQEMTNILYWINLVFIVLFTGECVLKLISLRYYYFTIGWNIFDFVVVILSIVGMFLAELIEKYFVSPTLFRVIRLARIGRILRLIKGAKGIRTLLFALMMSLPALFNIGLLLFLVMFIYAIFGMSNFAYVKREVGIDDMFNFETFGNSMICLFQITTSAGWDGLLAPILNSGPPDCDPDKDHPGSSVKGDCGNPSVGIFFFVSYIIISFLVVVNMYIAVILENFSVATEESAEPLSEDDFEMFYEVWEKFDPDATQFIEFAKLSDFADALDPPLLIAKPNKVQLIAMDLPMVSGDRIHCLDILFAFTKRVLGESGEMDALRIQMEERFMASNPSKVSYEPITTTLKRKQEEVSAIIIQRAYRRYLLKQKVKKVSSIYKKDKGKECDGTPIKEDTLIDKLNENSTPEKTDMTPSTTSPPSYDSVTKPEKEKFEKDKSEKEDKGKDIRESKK
T1 sequence (Q9NY46 whole entry, looked up, other chains not shown): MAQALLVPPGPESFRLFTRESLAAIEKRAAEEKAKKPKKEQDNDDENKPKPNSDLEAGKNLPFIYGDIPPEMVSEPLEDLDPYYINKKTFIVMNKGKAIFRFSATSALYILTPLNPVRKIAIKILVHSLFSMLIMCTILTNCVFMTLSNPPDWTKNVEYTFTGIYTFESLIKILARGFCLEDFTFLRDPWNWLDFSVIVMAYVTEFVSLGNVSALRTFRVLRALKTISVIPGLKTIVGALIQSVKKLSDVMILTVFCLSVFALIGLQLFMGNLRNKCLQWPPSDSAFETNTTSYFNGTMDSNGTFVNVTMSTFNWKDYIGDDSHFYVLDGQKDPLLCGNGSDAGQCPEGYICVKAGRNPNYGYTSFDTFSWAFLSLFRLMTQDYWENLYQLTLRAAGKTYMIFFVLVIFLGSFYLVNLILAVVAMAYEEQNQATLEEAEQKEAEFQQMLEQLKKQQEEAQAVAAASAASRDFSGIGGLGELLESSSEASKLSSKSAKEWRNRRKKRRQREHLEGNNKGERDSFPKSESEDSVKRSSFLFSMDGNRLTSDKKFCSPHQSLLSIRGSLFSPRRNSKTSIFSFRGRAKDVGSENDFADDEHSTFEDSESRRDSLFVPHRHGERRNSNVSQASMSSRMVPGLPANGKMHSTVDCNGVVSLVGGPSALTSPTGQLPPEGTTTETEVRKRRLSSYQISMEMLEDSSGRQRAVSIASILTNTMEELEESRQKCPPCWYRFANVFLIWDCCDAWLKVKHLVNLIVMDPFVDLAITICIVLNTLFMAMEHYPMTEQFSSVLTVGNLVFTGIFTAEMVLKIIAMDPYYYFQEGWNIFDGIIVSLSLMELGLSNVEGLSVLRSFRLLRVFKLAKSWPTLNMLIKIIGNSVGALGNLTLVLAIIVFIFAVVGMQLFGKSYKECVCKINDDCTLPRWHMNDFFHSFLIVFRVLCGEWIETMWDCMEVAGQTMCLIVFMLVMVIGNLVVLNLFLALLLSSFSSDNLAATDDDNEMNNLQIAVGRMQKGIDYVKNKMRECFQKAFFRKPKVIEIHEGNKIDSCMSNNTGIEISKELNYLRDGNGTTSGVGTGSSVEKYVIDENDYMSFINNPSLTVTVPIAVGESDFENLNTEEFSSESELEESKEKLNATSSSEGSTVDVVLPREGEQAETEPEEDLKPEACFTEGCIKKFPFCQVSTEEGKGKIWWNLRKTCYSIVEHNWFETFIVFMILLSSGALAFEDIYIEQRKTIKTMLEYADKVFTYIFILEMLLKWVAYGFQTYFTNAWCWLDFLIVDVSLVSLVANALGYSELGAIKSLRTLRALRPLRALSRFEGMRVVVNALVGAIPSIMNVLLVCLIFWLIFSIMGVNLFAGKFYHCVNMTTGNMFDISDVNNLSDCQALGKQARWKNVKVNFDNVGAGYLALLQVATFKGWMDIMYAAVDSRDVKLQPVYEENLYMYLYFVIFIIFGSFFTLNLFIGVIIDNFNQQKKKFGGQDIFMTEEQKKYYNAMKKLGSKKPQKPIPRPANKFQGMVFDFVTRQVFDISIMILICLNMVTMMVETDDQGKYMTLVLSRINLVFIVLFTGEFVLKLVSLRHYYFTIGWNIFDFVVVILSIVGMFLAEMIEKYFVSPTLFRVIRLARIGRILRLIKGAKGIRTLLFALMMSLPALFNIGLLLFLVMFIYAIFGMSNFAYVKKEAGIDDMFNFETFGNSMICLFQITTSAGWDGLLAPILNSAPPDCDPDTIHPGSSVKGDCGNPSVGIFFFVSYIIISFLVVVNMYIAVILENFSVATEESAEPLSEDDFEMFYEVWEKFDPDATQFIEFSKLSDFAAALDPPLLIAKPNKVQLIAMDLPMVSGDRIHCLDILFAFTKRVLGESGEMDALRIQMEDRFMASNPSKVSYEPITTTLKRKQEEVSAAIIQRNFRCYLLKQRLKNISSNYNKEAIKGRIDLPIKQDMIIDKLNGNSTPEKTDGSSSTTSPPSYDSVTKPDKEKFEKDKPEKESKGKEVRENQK
Tubulin beta-4B chain (Homo sapiens), sequence (P68371 whole entry): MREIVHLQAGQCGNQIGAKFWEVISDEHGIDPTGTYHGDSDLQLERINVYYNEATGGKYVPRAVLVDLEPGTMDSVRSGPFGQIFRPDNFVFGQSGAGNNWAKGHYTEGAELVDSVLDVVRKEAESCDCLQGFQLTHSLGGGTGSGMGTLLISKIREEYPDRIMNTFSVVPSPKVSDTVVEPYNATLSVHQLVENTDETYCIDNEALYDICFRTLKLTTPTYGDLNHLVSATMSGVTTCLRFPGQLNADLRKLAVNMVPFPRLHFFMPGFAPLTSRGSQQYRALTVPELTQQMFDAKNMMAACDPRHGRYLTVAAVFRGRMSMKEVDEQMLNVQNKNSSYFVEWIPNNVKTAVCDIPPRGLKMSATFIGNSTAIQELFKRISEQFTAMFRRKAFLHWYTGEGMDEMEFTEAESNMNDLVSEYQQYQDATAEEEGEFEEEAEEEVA
Polyunsaturated fatty acid 5-lipoxygenase (Homo sapiens), sequence (P09917 whole entry): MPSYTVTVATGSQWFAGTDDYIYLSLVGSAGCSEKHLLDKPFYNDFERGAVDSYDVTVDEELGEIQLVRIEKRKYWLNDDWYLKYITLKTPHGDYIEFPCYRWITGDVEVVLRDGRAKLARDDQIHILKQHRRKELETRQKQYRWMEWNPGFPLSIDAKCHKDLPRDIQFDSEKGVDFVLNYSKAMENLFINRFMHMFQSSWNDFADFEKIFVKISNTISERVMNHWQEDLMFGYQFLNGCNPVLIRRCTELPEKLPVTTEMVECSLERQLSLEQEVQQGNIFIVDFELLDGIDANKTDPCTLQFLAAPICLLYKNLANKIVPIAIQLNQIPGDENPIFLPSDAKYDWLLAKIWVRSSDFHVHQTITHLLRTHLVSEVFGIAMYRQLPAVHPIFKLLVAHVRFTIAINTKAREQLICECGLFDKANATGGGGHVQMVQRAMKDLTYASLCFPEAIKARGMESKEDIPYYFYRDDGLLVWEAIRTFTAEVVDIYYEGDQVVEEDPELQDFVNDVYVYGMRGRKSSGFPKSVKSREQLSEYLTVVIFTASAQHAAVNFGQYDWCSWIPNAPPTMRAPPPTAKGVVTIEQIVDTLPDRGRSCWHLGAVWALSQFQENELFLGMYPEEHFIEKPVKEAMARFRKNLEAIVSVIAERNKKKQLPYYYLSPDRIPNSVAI

SMILES: CCCCC/C=C\C1(/C=C\C2(/C=C\C3(/C=C\CCCC(=O)O)CC3)CC2)CC1
- Inhibition (Felis catus): 10%

SMILES: C=C(C=O)C[C@@H]1C[C@H](O)[C@]2(C)O[C@@H]3C[C@@H]4O[C@@H]5C[C@]6(C)O[C@]7(C)C(C)=CC(=O)O[C@H]7C[C@H]6O[C@@]5(C)C/C=C\[C@H]4O[C@H]3C[C@H]2O1 [TRUNCATED BREVETOXIN B]
- IC50 [1]: > 10000 nM
- IC50 [2]: > 10000 nM
- Binding [3]: 18 nM

SMILES: CO[C@H]1C[C@@H]2CC[C@@H](C)[C@@](O)(O2)C(=O)C(=O)N2CCCC[C@H]2C(=O)N[C@H](CCc2ccccc2)C(=O)NCC(=O)N(C)CC(=O)O[C@H]1C
- IC50 [4]: 9.6 nM

SMILES: N=C(N)NCCOc1ccc(C(=O)NC[C@H](NS(=O)(=O)c2ccccc2)C(=O)O)cc1[N+](=O)[O-]
- Dose (Gallus gallus): 30 ug/embryo

SMILES: CCCCC/C=C/C\C=C/C=C/C=C/[C@@H]1C[C@H]1CCCC(=O)OC
- ID50 [5]: 6000 nM

SMILES: C=C(C=O)C[C@@H]1C[C@H](O)[C@]2(C)O[C@@H]3C[C@@H]4O[C@@H]5C[C@]6(C)O[C@]7(C)CC[C@@H]8O[C@@H]9C[C@]%10(C)O[C@@H]%11C(C)=CC(=O)O[C@H]%11C[C@H]%10O[C@H]9C[C@@H](C)[C@H]8O[C@H]7C[C@H]6O[C@@]5(C)C/C=C\[C@H]4O[C@H]3C[C@H]2O1 [BREVETOXIN B]
- IC50 [1]: 15.02 nM
- IC50 [2]: 15.02 nM
- Binding [3]: 18 nM

SMILES: CC1OC(OC2C(Oc3c4cc5cc3Oc3ccc(cc3Cl)[C@H](O)[C@H]3NC(=O)[C@@H](NC(=O)[C@H]5NC(=O)[C@@H](CC(N)=O)NC(=O)[C@@H](NC(=O)[C@@H](N)CO)[C@@H](O)c5ccc(c(Cl)c5)O4)c4ccc(O)c(c4)-c4c(O)cc(O)cc4[C@H](C(=O)NCC(=O)O)NC3=O)OC(CO)C(O)C2O)CC(C)(NCc2cccc(OCC/C=C\COc3cccc(CNC4(C)CC(OC5C(Oc6c7cc8cc6Oc6ccc(cc6Cl)[C@@H](O)[C@@H](NC(=O)[C@H](N)CO)C(=O)N[C@@H](CC(N)=O)C(=O)N[C@H]8C(=O)N[C@H]6C(=O)N[C@H](C(=O)N[C@H](C(=O)NCC(=O)O)c8cc(O)cc(O)c8-c8cc6ccc8O)[C@H](O)c6ccc(c(Cl)c6)O7)OC(CO)C(O)C5O)OC(C)C4O)c3)c2)C1O (stereo partly specified)
- MIC (Enterococcus faecium): 0.25 µg/mL (≈ 0.0779 µM)

SMILES: O=C(O)CCC[C@H](O)\C=C/C=C/C=C/[C@H](O)C/C=C\CCCCC(F)(F)F
- EC50 [6]: 3 nM

SMILES: CC(C)[C@H](O)C(=O)N[C@H]1Cc2ccc(O)c(c2)[C@]2(C(=O)Nc3ccccc32)C2=C(CO)N=C(O2)[C@H](C(C)C)NC1=O
- IC50 (MCF7): Inactive
- IC50 (PC-3): Inactive
- IC50 (1A9/ptx-10): Inactive
- IC50 (A2780): Inactive
- IC50 (A549): Inactive
- IC50 (1A9 [7]): Inactive

SMILES: CO[C@]12C=C[C@](C)(O1)[C@@H](OC(=O)/C=C/c1cn(C)cn1)C[C@H]1C(C)=CC[C@H](C(C)C)[C@H]1/C=C\2COC1OCC(O)C(O)C1OC(C)=O (stereo partly specified)
- TP [8]: 54%
- TP [9]: 54%
- IC50 (1A9 [10]): 40 nM

SMILES: O=C(NCCSSc1ccc(F)cc1)/C(Cc1cccc(Br)c1)=N/O
- IC50 [11]: 90000 nM
- MIC (Bacteria): 0.11 ug m/L

SMILES: Nc1ccc(SSCCNC(=O)/C(Cc2cccc(Br)c2)=N/O)cc1
- IC50 [11]: 185000 nM
- MIC (Bacteria): 0.09 ug m/L

SMILES: COC1(OC)C2=C(OC(C)(C)C=C2)C(=O)[C@@H](OC(=O)C2=C[C@]3(OC)C[C@H]4C(C)(C)OC(CC=C(C)C)(C3=O)[C@]24O)[C@@H]1CC=C(C)C
- IC50 (1A9 [12]): 9000 nM

SMILES: CC(=O)OC1C(=O)[C@@]2(C)[C@H]([C@H](OC(=O)c3ccsc3)[C@]3(O)C[C@H](OC(=O)[C@H](O)[C@@H](NC(=O)c4ccccc4)c4ccccc4)C(C)=C1C3(C)C)[C@]1(OC(C)=O)CO[C@@H]1C[C@@H]2O (stereo partly specified)
- IC50 (OVCAR-3 [13]): 0.671 nM
- IC50 (OVCAR-3 [14]): 0.67 nM

SMILES: CC1(C)C=Cc2cc(-c3ccco3)cc(/C=C(/C#N)c3ccc(O)cc3)c2O1
- MIC (Staphylococcus aureus [15]): 2 µg/mL (≈ 5.41 µM)
- MIC (Staphylococcus aureus [15]; [20]): 2 µg/mL (≈ 5.41 µM)

SMILES: CCNC1COC(OC2C(O[C@H]3C#C/C=C\C#C[C@@](C)(O)C(=C/CSC(C)=O)/C3=C(\NC(=O)OC)C(C)=O)OC(C)C(NOC3CC(O)C(SC(=O)c4c(C)c(I)c(OC5OC(C)C(O)C(OC)C5O)c(OC)c4OC)C(C)O3)C2O)CC1OC (stereo partly specified)
- IC50 (MOLT-4 [16]): < 0.01 nM
- IC50 (MOLT-4 [17]): < 0.001 nM

SMILES: O=C(N[C@@H]1CNCCC[C@H]1OC(=O)c1cc(O)c(C(=O)c2ccccc2C(=O)O)c(O)c1)c1ccc(O)cc1
- Ki (Protein kinase C (PKC)): 640 nM
- Ki [18]: 3.9 nM

SMILES: CC1(C)C=Cc2cccc(/C=C(/C#N)c3ccc(O)cc3)c2O1
- MIC (Staphylococcus aureus [19]): 12 µg/mL (≈ 39.6 µM)
- MIC (Staphylococcus aureus [19]; [20]): 12 µg/mL (≈ 39.6 µM)
